Assay outcomes from PubChem.
PMI act: phosphomannose isomerase (human) activation; P34949; purified human PMI, coupled resazurin fluorescence, 20 min; hits give high values; 1 = vehicle control, 0 substrate-free wells; activation factor at 20 µM; hit rate 0.005% among 190,000; AID 1214;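 active = activation factor of 2 or more at 20 µM, relative to plate controls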
ABCB1 block: human ABCB1 inhibition, ABCG2 as counter-screen; P08183; AID 1326; hit rate 0.067% among 190,000; CCRF-Adr cells, JC-1 efflux, flow cytometry; inhibition, % at 6.6 µM; in the data active = inhibition above about 40%;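 also: 0% = vehicle and 100% = reference inhibitor; higher value means more JC-1 retained so stronger ABCB1 efflux block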
PMI act hi M6P: PMI (human) activation, high substrate | P34949 | coupled PMI enzyme assay, resazurin fluorescence, 20 min; hits give high values; 1 = untreated enzyme, 0 = substrate-free blank | activation factor at 20 µM | hit rate 0.34% among 190,000 | AID 1216;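 active = activation factor of 2 or more at 20 µM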
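Test system: human phosphomannose isomerase with PGI, G6PDH, diaphorase coupling enzymes; Amount: PMI at 15 ng/mL final; Reagent: Mannose-6-phosphate 1.0 mM (near-saturating) plus 0.22 mM NADP+; Timing: 20 min, room temperature; Technique: resorufin fluorescence at Ex 544/Em 590 nm; Dosing: 20 µM single dose.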
Cl transport mod: modulates chloride dependent transport by human KCC2; Q9H2X9; KCC2 cells, thallium flux FluoZin-2 fluorescence; B-score of Tl+ flux slope (higher = more flux/activation; lower = inhibition) at 10 µM; hit rate 2.2% among 190,000; AID 1456;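 active = thallium flux slope and its plate-corrected score both differing from the plate sample mean at a set confidence after two filtering rounds, in either direction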;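 also: slope of fluorescence scaled to starting intensity during 10 to 20 s after thallium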
ROMK mod: modulates human ROMK potassium channel activity | hit rate 2% among 130,000 | Tet-inducible ROMK, thallium flux fluorescence; actives lie on both sides | B-score at 10 µM | P48048;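 active = signal ratio slope over the read window, or its plate-corrected B-score, at least 3 SD from the plate mean, either direction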;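 also: B-score of the F/F0 ratio slope over 7 to 12 s after thallium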
ABCG2 inh: blocks JC-1 efflux by human ABCG2 transporter. IgMXP3 cells, flow cytometry. inhibition, % at 6.6 µM. hit rate 0.1% among 190,000;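 active = inhibition above 80%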;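 also: 0% = DMSO and 100% = nicardipine control wells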
Target sequence (Q9UNQ0 whole entry, looked up): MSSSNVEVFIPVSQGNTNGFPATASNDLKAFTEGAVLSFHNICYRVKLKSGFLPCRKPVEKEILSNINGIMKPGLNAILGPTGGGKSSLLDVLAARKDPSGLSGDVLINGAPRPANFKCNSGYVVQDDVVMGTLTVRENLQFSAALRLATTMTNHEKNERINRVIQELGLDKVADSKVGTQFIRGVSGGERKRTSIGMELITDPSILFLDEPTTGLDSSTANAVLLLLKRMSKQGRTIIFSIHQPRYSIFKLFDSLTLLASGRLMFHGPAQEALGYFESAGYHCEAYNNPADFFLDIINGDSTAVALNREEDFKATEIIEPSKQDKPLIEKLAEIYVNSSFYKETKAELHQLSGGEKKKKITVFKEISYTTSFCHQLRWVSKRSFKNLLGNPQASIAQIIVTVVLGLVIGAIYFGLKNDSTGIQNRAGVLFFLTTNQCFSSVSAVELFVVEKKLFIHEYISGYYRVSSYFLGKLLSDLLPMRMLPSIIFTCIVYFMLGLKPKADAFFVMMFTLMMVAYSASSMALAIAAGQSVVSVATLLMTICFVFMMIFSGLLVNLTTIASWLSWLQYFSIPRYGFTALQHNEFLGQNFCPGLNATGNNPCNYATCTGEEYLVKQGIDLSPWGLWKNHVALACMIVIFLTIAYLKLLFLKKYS
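test system = two drug-resistant human cell lines, ABCG2 and ABCB1 | amount = 3 million cells/mL final, two lines in 1:1 ratio | reagent = JC-1 transporter substrate | doses = one concentration, 6.6 µM final | incubation = 10 min at 25 °C | signal = flow cytometric JC-1 green MFI at 530 nm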
ROMK hit retest: confirmation of human ROMK potassium channel modulators. shares compounds with ROMK mod. AID 1917. hit rate 54% among 3,000. normalized thallium flux (F/F0 slope) at 10 µM. ROMK thallium flux, fluorescence ratio; hits give low values;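 active = Flux at 10 µM at least 3 SD below or above vehicle control mean in one or both replicates; inconclusive = no clear call, values can overlap the other calls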
An asterisk follows results filed as active; ? = inconclusive; · = no result given. Hits are enriched below; roughly 3.3% of the tested compounds scored in any of these assays.

SMILES	PMI act	ABCB1 block	PMI act hi M6P	Cl transport mod	ROMK mod	ABCG2 inh	ROMK hit retest
CC1CCCN(c2ccc([N+](=O)[O-])cc2C(=O)c2ccccc2)C1 (configuration not stated)	0.8	1	0.9	-0.044	2.3	2	0.09
O=C(Nc1ccc2c(c1)OCO2)c1ccc(Br)c(S(=O)(=O)N2CCCC2)c1	1	2	1	-1.4	-2.9*	34	0.066*
Cc1ccc2c(C)nc(NC3=NCN(CCc4ccccc4)CN3)nc2c1	0.9	·	0.9	·	·	·	·
CCOc1ccc(N(CC)S(=O)(=O)c2ccc3c(c2)n(C)c(=O)c(=O)n3C)cc1	1	0	1	-0.65	·	2	·
Cc1ccc(Cn2c(=N)n(CC(=O)c3ccccc3)c3ccccc32)cc1	1.1	1	1.1	0.048	-5.2*	-1	0.052*
O=C(O)CCc1nn2c3ccccc3nc2n(Cc2ccccc2)c1=O	1.2	0	1.1	0.25	1.7	6	·
Cc1ccc(C2=NOC(=O)/C2=C\c2ccc(C)o2)cc1	·	·	·	-0.39	-3.7*	·	0.039*
COc1ccc(CCN=C(N)NS(=O)(=O)c2ccc(C)c(C)c2)cc1	1.1	0	1.1	-0.98	·	5	·
CCOCCCNC(=O)/C(C#N)=C/c1ccc(Cl)c([N+](=O)[O-])c1	1.1	1	1	0.21	-4.2*	15	0.033*
Cc1cc(N2CCN(c3ccc([N+](=O)[O-])c4cccnc34)CC2)c2ccccc2n1	0.8	0	0.5	-0.39	-2.6*	-1	0.062*
COCCNC(=O)/C(C#N)=C/c1ccc(O)cc1	·	·	·	0.64	·	·	·
CCn1c(O)c(N=NC(=O)CNC(=O)c2ccco2)c2ccccc21	1	-1	1.1	0.13	·	-4	·
CCSc1nc2sc3c(c2c2nnc(SCC(=O)NCc4ccco4)n12)CCCC3	·	·	·	-1.7	0.83	·	0.082
Clc1ccc(CSC2=NCCCN2)cc1Cl	1	0	1.1	0.033	·	0	·
CC(C)c1nc(SCC(=O)Nc2c[nH]c(=O)[nH]c2=O)c2cnn(-c3ccccc3)c2n1	1.1	0	1.1	1	0.42*	5	0.085
COC(=O)/C=C1/SC(=NC(=O)c2ccc(F)cc2)NC1=O	·	·	·	0.84	·	·	0.048*
COc1cc(/C=C2\SC(=S)N(C(Cc3ccccc3)C(=O)O)C2=O)ccc1O (configuration not stated)	·	·	·	-0.65	·	·	·
S=c1[nH]nc(-c2ccccn2)n1/N=C/c1ccc(Cl)cc1	·	·	·	2.6	·	·	·
COc1cc(C)c(Cl)cc1S(=O)(=O)NC1CC(C)(C)NC(C)(C)C1	1	0	1	0.49	-6.4*	0	0.052*
NCCOc1ccc(C23CC4CC(CC(C4)C2)C3)cc1	1.2	0	1.1	0.31	-2.9*	1	0.063*
O=C(Nc1cccc(S(=O)(=O)N2CCCCC2)c1)c1ccc2c(=O)n3c(nc2c1)CCCCC3	0.9	1	1	-1.1	·	-1	0.064*
CCNC(=O)c1ccccc1SCC(=O)Nc1ccc(F)cc1	1.2	1	1.1	0.61	1.2	2	·
CCOC(=O)c1c(-c2ccc(C)cc2)csc1NC(=O)CCSc1nnc2ccccn12	0.8	-10	1	-0.2	-0.26	2	·
Oc1ccccc1N=Cc1c(O)ccc2ccccc12	·	·	·	-0.59	·	·	0.045*
CC1(C)N=C(N)N=C(N)N1c1ccc(OCCCOc2ccccc2)c(Cl)c1	·	·	·	-3	-3.1*	·	0.06*
SMILES	PMI act	ABCB1 block	PMI act hi M6P	Cl transport mod	ROMK mod	ABCG2 inh	ROMK hit retest
CCOC(=O)N1CCC(n2c(SCC(=O)Nc3ccccc3OC)nc3ccccc3c2=O)CC1	0.7	28	0.8	-1.6	-4.2*	25	0.065*
CCc1cc2c(SCC(=O)O)ncnc2s1	0.9	0	1	·	·	-2	·
O=C1c2ccccc2S(=O)(=O)N1CC1CC(c2ccccc2)=NO1 (configuration not stated)	1.1	1	1	·	2.1*	4	0.068*
O=S(=O)(c1cccc(S(=O)(=O)N2CCCC2)c1)c1cccc(S(=O)(=O)N2CCCC2)c1	1	1	0.9	0.0093	-5.7*	3	0.066*
COc1ccccc1-c1nn2c(-c3ccccc3Cl)nnc2s1	1	·	1	·	·	·	·
COc1ccc(NC(C#N)c2ccccc2OCc2ccccc2)cc1 (configuration not stated)	0.8	1	0.7	-1.1	·	23	·
CCOCCCNC(=O)/C(C#N)=C/c1ccccc1F	1.1	0	0.9	0.31	-3.9*	2	0.052*
Cc1ccc(S(=O)(=O)N2CCC(=O)N(C(COCc3ccc(Cl)cc3)C(C)C)CC2)cc1 (configuration not stated)	0.9	2	0.9	0.1	-0.46	-2	·
COc1ccc(C(=O)OCCNC(=O)c2c(Cl)nc3ccccn23)cc1	1	1	1	0.24	·	8	0.059*
C/C(=N\NC(=O)c1cc2ccccc2cc1O)c1cc2ccccc2o1	·	·	·	·	·	·	0.13*
CC1C(=NO)C(C)C(c2ccc(N(C)C)cc2)NC1c1ccc(N(C)C)cc1 (configuration not stated)	1	1	0.8	0.5	-4.4*	10	0.067*
CCC1CCCCN1C(=O)COc1c(Br)cc(Br)c2cccnc12 (configuration not stated)	0.9	1	0.7	1.6	-4.1*	5	0.059*
COc1cc(C2C(N3C(=O)c4ccccc4C3=O)C(=O)N2c2cccc(C)c2)cc(OC)c1OC (configuration not stated)	0.8	3	0.9	-0.15	1.1	9	·
O=C(C[n+]1cc(-c2ccc(Cl)cc2)n2c1CCC2)Nc1nc(-c2ccc(F)cc2)cs1	·	·	·	-3.1	-5.8*	·	0.051*
CC(C)=CCC/C(C)=C/CC(C)(C)CNCCN1CCNCC1	1.1	0	1	-0.093	·	0	·
Cc1ccc(C2(CCNS(=O)(=O)c3ccc(C)cc3)CCOC(C(C)C)C2)cc1 (configuration not stated)	0.8	20	0.9	-1.9	·	78	0.061*
N#CCC(=O)Nc1ccc(C(=O)Nc2cccc(S(N)(=O)=O)c2)cc1	·	·	·	1	·	·	·
Cc1cccc(NC(=O)c2ccc(COc3cccc4ccccc34)o2)n1	0.8	0	0.6	-0.17	·	6	·
COc1ccccc1OCC(=O)N(Cc1nc(-c2ccccc2)no1)C1CCCCC1	0.8	3	0.8	-0.55	·	11	0.079
Cc1cccc2cc(CN(CC3CCCO3)C(c3nnnn3Cc3ccco3)C(C)C)c(=O)[nH]c12 (configuration not stated)	0.8	7	0.9	0.78	-3*	5	0.071
